Source: PubChem (several laboratories)
ATG4B inh: blocks human ATG4B protease cleavage of LC3 substrate; Q9Y4P1; ATG4B cleavage of LC3-PLA2, NBD-HPC fluorescence, 1 h; inhibition, % at 8.33 µM; 340,000 compounds, 0.51% hits; AID 504462; in the data active = inhibition above about 40%
TPT1 inh: inhibitors of Candida albicans tRNA 2'-phosphotransferase TPT1. recombinant caTPT1, FP RNA substrate dephosphorylation. inhibition, % at 5 µM. 300,000 compounds, 0.81% hits;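 active = inhibition above the mean of all tested compounds plus 3 SD, set per screening campaign, cut at about 24% in these data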;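 note: plate controls were DMSO alone for no effect and ferristatin control at 100 nM for full effect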
Rpn11 block: inhibitors of human proteasome Rpn11; O00487; human 26S proteasome, Ub4-pepOG fluorescence polarization; 20S core pre-blocked with epoxomicin; inhibition, % at 20 µM; 360,000 compounds, 0.59% hits;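 active = inhibition at 20 µM, scaled to each plate's controls, above about 33%, limit read from the data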
HNF4A DNA FP: change in binding of human HNF4 alpha to DNA; P41235; HNF4a-FITC DNA binding, fluorescence polarization, 1 h; activity change, % at 10 µM; 360,000 compounds, 0.3% hits; AID 1224865; in the data active = activity change above about 30%, passing the limit was not always enough
Target sequence (P41235 whole entry, looked up): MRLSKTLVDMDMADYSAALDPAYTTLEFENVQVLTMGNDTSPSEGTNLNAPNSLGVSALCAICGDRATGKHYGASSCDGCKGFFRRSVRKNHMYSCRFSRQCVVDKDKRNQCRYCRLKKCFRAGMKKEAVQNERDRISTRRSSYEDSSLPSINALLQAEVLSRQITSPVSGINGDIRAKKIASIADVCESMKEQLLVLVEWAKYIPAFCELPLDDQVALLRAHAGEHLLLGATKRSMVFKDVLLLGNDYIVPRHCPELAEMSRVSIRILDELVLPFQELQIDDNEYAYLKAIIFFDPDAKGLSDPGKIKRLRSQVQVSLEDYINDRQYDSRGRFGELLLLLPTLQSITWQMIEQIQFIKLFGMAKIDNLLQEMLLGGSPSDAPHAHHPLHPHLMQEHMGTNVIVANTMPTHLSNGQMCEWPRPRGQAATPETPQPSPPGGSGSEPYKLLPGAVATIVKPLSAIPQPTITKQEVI
CSN inh: blocks human CSN-mediated cullin deneddylation. AID 651999. Purified CSN, SCF-Nedd8-OG deneddylation, fluorescence polarization. inhibition, % at 12.5 µM. 360,000 compounds, 0.38% hits;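 active = pattern-corrected inhibition above about 35%, with an unprinted fluorescence ratio check between 0.5 and 1.5, limit read from the data, passing the limit was not always enough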;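 note: 0% = enzyme with substrate and 100% = substrate without enzyme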
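Assay system: purified human Csn5 enzyme expressed in HEK293T cells; measure: % inhibition; also added: SCFSkp2-Nedd8OG substrate at 10 nM final; technique: fluorescence polarization; times: reaction 90 min, room temperature; medium: Tris buffer pH 7.5, NaCl, DTT, Tween-20, trehalose, ovalbumin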
SENP1 inh: SENP1 (human) catalytic domain inhibition. recombinant SENP1 catalytic domain, CyPet-SUMO1-YPet FRET cleavage. 360,000 compounds, 0.21% hits. inhibition, % at 10 µM. AID 624204;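 active = inhibition at least 30% at 10 µM, raw YFP signal under a set limit, fluorescence ratio 0.5 to 1.5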;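 note: 0% = enzyme with DMSO and 100% = no enzyme wells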
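material = recombinant human SENP1 catalytic domain, His6-tagged | quantity = 20 pM enzyme | reagent = 25 nM SUMO1 FRET substrate | compound dosing = 10 µM single point, 0.5% DMSO | timing = 50 min enzyme reaction, room temperature, light-protected | detection = FRET, CFP and YFP emission | control set = no-enzyme low, enzyme-DMSO high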
ATG4B conf: ATG4B (human) inhibition, single-dose confirmed | shares compounds with ATG4B inh | ATG4B protease fluorescent substrate cleavage assay | inhibition, % at 8.33 µM | 320 compounds, 92% hits; in the data active = inhibition above about 39%
PLA2 counter: inhibits human PLA2, flagging false ATG4B inhibitors | inhibition, % at 8.33 µM | shares compounds with ATG4B inh | purified PLA2, NBD-C6-HPC fluorescence, 45 min | AID 588402 | 1,600 compounds, 66% hits; in the data active = inhibition above about 50%
Target sequence (P04054 whole entry, looked up): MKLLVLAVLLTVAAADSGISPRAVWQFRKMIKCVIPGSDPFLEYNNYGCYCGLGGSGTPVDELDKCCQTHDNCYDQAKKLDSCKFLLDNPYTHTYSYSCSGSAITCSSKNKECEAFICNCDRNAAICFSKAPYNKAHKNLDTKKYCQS
Starred values were filed as active, the others as inactive; . = no result given. Sampled rows, rich in hits. Any-hit rate of the full collection: about 2%.

SMILES	ATG4B inh	TPT1 inh	Rpn11 block	HNF4A DNA FP	CSN inh	SENP1 inh	PLA2 counter	others
Cc1cccc(/C(N)=N/OC(=O)Cc2cccc3ccccc23)c1	2	3	0	-1	2	6	.
Cc1ccc(SCCNC(=O)/C=C/c2ccccc2Cl)cc1	56*	-3	-1	-1	2	1	66*
O=C(/C=C/c1ccccc1O)c1ccc(Cl)cc1	69*	-4	-8	0	4	4	88*
CC1CCc2nc3ccc(S(=O)(=O)N4CCC(C(=O)NCc5ccccc5Cl)CC4)cc3c(C(=O)O)c2C1 (stereo not given)	55*	2	18	7	6	-65	79*
Cc1ccccc1NC(=O)/C(=C/c1ccccc1)c1ccccc1	43*	-1	0	2	-3	-1	44	ATG4B conf=65*
Cc1[nH]c2ccccc2c1/C=N/NC(=O)c1cccc([N+](=O)[O-])c1	-8	3	2	3	-4	5	.
CCOc1ccc2nc(SCC(=O)NC3CCCc4ccccc43)sc2c1 (stereo not given)	50*	-1	3	2	2	3	44
O=C(OCC(=O)c1ccc[nH]1)c1ccc(S(=O)(=O)C(F)F)cc1	.	.	-1	1	4	1	.
CCCc1cc(C(=O)N(C2CCCCC2)C2CCCCC2)no1	60*	-2	8	7	-1	2	72*
CCN1CCSc2ccc(C(=O)NCc3ccccc3Br)cc21	38	-3	7	0	3	-5	.
Cc1ccccc1-c1nsc(SCC(=O)NCc2ccc3c(c2)OCO3)n1	41*	-2	-4	1	-2	3	-5
CCc1ccc(N2C(=O)CN(Cc3sccc3C)C2=S)cc1	92*	-3	-3	-1	-5	2	98*
O=C(Cn1cccc1C(=O)c1ccccc1)NCCC1=CCCCC1	43*	0	0	2	-2	-1	42	ATG4B conf=62*
C1=C[C@H]2CC[C@@H]1N(c1ccccc1)O2	-4	.	4	0	0	1	.
Cc1ccc(N(CC(=O)NCc2ccc(F)cc2)C(=O)c2snc(C(N)=O)c2N)cc1C	60*	1	5	-1	2	-26	57*
CCC1=NN(C(=O)c2cccc(Br)c2)C(O)(c2ccc(Br)cc2)C1 (stereo not given)	43*	4	0	1	0	29	47	ATG4B conf=58*
Cc1cccc(CNC(=O)C(C)n2nc(C)c3c(C)n(-c4ccccc4)nc3c2=O)c1 (stereo not given)	10	-1	1	4	3	-1	.
O=C(Nc1nnc([C@@H]2C[C@H](O)[C@@H](CO)O2)s1)Nc1cccc(Cl)c1Cl	.	.	2	-5	2	-1	.
NC(=O)c1ccc(NCC2COc3ccccc3O2)c([N+](=O)[O-])c1 (stereo not given)	82*	-4	-1	4	2	-2	79*
COc1cc(CNc2ncnc3c2ncn3[C@H]2CN(CCc3ccccc3)C[C@@H](CO)O2)cc(OC)c1OC	.	.	4	0	-3	-2	.
C=CCn1c(SCC(O)Cn2c3ccccc3c3ccccc32)nnc1-c1ccco1 (stereo not given)	46*	-5	5	0	0	0	48
Cc1ccc(CS(=O)Cc2ccc(C(=O)NCc3ccccc3Br)o2)cc1 (stereo not given)	63*	1	-2	0	-2	-3	69*
COCCCNC(=O)C[C@@H]1C[C@@]2(C(=O)OC)CCCCC=C2N(Cc2ccc(Cl)cc2Cl)C1=O	.	.	.	3	2	1	.
COC(=O)NNC(=O)COc1cc(C)c(Br)cc1C(C)C	41*	-1	4	3	-8	2	-14
Cc1ccccc1S(=O)(=O)NC(=NCc1ccc(F)cc1)c1ccccc1	-7	.	3	3	-4	1	.
SMILES	ATG4B inh	TPT1 inh	Rpn11 block	HNF4A DNA FP	CSN inh	SENP1 inh	PLA2 counter	others
CC(C)(C)C(=O)OCCNc1nc(-c2ccccc2)nc2ccccc12	54*	-6	-4	-3	-3	0	63*
Cc1cc(SCC(=O)c2ccccc2)nc(=O)[nH]1	-2	3	22	6	7	-30	.
Cc1ccccc1-n1nnnc1SCC(C)C	12	3	2	1	0	1	.
Cc1ccc(C(=O)NCC(=O)NCc2ccc(Cl)cc2)s1	0	.	1	0	-3	1	.
O=C(NCc1ccccc1Cl)C1CCN(S(=O)(=O)c2ccc(F)cc2)CC1	16	-2	-4	-4	-12	-2	.
O=C(CCN1C(=O)NC2(CCCC2)C1=O)Nc1ccc(Sc2ccc(Br)cc2)cc1	.	.	6	1	0	-1	.
COc1cccc(Cn2cc(-c3cccc(C(F)(F)F)c3)nn2)c1	50*	-2	1	-3	1	-2	68*
O=c1c2ccccc2nc(/C=C/c2c[nH]c3ccccc23)n1-c1ccc([N+](=O)[O-])cc1	57*	3	0	-1	-1	-18	26
CCN(C(=O)CSc1nnc(-c2ccccc2OC)n1N)c1c(N)n(Cc2ccccc2)c(=O)[nH]c1=O	-62	.	7	1	3	1	.
OCCN(CCO)c1ccc2ccccc2c1	-3	-6	-7	6	9	-1	.
Cc1cccc(C)c1NC(=O)CCCSc1nc2ccccc2s1	47*	-6	10	6	-3	-1	31
CCOC(=O)c1oc2ccc(Br)cc2c1CSc1nnc(C)s1	64*	-1	2	-1	0	2	67*
Cc1ccccc1CSc1nnc(-c2cccs2)n1Cc1ccco1	78*	-2	5	3	3	-2	75*
C[C@@H]1CCCCO[C@H](CN(C)S(=O)(=O)c2cccs2)[C@@H](C)CN([C@H](C)CO)C(=O)c2cc(NC(=O)C3CCCCC3)ccc2O1	.	.	1	1	-3	-2	.
CCC(=O)n1nc(NCc2ccccc2OC)nc1NCc1ccccc1OC	41*	-2	-1	0	2	3	37
